Test results as given in ChEMBL document CHEMBL1817562, “Docking and SAR studies of D- and L-isofagomine isomers as human β-glucocerebrosidase inhibitors” (Bioorg Med Chem, 2011).

Experiments:
[1] = species on record: Rattus norvegicus; assay: Inhibition of rat intestinal cellobiase assessed as production of p-nitrophenol at 1000 uM by spectrophotometry
[2] = tested on: Coffea; assay: Inhibition of coffee beans alpha-galactosidase assessed as production of p-nitrophenol at 1000 uM by spectrophotometry
In short: (§1)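 p-Nitrophenyl glycoside matched to each enzyme, 2 mM, with enzyme at that enzyme's optimum pH: Penicillium decumbens α-L-rhamnosidase pH 4.0, bovine liver β-galactosidase pH 6.8, coffee bean α-galactosidase pH 6.5, jack bean α-mannosidase pH 4.5, snail β-mannosidase pH 4.5. Stopped with 400 mM Na2CO3; released p-nitrophenol read at 400 nm.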

[3] = target: T1, Beta-galactosidase (Bos taurus) (UniProt Q58D55); assay: Inhibition of bovine liver beta-galactosidase assessed as production of p-nitrophenol at 1000 uM by spectrophotometry; in short: as §1
T1 sequence (whole entry): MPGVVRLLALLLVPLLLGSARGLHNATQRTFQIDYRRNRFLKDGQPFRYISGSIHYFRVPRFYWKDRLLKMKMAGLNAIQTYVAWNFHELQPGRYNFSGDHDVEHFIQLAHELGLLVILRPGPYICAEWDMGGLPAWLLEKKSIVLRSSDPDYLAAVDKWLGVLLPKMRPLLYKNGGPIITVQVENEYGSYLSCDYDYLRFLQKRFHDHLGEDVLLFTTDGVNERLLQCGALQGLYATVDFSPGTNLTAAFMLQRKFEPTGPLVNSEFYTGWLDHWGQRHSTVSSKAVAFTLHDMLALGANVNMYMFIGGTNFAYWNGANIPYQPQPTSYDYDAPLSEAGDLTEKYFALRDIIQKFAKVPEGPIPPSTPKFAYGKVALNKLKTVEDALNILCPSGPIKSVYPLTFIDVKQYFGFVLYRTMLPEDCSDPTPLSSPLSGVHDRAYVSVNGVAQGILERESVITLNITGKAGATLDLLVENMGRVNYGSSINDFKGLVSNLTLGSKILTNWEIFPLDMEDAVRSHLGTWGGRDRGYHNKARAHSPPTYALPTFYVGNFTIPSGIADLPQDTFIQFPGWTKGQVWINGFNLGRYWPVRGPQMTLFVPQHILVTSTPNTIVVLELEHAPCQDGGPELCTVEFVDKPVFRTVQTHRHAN

[4] = tested on: Canavalia ensiformis; assay: Inhibition of jack beans alpha-mannosidase assessed as production of p-nitrophenol at 1000 uM by spectrophotometry; in short: as §1
[5] = tested on: Helix pomatia; assay: Inhibition of snail beta-mannosidase assessed as production of p-nitrophenol at 1000 uM by spectrophotometry; in short: as §1
[6] = tested on: Penicillium decumbens; assay: Inhibition of Penicillium decumbens alpha-L-rhamnosidase assessed as production of p-nitrophenol at 1000 uM by spectrophotometry; in short: as §1
[7] = tested on: Oryza sativa; conditions: 1000 uM
[8] = species on record: Rattus norvegicus; conditions: 1000 uM
[9] = target: Sucrase-isomaltase, intestinal (Rattus norvegicus) (UniProt P23739); conditions: 1000 uM
Sucrase-isomaltase, intestinal (Rattus norvegicus), sequence (P23739 1-1013 limits assumed): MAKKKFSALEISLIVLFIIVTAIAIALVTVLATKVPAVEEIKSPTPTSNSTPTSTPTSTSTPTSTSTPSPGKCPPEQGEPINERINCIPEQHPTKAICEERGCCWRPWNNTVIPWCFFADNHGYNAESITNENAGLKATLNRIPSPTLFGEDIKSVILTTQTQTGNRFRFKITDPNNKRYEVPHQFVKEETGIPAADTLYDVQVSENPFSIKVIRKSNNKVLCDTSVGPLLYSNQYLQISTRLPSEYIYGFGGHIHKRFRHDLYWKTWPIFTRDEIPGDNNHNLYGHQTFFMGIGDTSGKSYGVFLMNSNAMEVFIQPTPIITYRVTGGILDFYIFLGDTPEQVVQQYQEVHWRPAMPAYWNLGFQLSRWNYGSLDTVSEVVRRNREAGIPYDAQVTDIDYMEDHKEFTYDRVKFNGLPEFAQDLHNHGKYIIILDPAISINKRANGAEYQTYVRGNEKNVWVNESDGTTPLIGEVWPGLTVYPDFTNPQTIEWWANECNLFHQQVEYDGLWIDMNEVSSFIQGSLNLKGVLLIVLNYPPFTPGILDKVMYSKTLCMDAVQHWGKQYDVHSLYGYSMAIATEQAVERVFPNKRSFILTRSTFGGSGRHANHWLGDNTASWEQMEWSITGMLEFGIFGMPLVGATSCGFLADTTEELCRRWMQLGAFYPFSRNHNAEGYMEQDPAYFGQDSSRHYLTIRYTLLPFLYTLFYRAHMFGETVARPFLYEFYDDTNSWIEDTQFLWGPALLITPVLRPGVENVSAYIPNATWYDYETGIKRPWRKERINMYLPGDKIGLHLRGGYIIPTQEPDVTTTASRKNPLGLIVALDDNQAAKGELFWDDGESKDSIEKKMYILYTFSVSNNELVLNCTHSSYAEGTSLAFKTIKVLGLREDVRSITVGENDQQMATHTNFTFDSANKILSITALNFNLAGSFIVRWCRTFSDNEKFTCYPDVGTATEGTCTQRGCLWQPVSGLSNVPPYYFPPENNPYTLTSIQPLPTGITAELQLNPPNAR
Sucrase-isomaltase, intestinal (Rattus norvegicus), sequence (P23739 1014-1841 limits assumed): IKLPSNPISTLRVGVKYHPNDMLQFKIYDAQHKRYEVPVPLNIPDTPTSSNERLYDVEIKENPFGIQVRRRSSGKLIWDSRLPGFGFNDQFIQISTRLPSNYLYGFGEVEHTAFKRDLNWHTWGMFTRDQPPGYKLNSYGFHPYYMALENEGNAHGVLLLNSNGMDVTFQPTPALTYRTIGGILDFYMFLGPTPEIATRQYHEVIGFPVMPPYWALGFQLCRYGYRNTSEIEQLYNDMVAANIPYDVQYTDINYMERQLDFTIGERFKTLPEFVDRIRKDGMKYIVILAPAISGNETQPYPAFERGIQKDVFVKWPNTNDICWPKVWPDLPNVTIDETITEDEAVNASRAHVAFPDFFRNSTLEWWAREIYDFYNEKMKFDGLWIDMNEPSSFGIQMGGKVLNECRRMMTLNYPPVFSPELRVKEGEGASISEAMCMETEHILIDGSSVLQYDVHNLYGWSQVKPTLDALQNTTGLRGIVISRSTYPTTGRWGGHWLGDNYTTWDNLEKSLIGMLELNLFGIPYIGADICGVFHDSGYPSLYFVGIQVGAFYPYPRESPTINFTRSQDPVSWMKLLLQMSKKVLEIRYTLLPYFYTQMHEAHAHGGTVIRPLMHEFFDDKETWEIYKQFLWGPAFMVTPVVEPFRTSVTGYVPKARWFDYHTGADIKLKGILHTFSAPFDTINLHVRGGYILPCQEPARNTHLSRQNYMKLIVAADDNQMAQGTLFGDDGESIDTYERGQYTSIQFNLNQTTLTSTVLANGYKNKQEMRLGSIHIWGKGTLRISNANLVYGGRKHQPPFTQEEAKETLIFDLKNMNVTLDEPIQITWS

[10] = target: Sucrase-isomaltase, intestinal (Rattus norvegicus) (UniProt P23739); conditions: 1000 uM; remark: listed apart in the source
[11] = tested on: Prunus dulcis; conditions: 1000 uM
[12] = target: T2, Lysosomal acid glucosylceramidase (Homo sapiens) (UniProt P04062); conditions: 1000 uM
T2 sequence (whole entry): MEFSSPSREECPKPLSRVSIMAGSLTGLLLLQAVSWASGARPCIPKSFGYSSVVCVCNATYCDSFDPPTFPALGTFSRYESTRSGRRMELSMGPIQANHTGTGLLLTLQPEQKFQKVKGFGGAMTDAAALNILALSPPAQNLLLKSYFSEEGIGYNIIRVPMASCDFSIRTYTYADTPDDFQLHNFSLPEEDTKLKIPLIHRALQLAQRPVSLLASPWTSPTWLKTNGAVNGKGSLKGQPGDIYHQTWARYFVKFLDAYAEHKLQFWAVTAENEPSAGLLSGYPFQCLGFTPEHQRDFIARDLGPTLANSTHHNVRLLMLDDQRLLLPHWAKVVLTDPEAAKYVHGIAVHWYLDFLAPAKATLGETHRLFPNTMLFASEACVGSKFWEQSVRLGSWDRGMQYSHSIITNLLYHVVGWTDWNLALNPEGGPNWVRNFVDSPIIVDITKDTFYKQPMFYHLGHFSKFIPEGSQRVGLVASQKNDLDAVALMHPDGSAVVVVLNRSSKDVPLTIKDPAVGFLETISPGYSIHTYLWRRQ

[13] = target: T3, Tissue alpha-L-fucosidase (Bos taurus) (UniProt Q2KIM0); conditions: 1000 uM
T3 sequence (whole entry): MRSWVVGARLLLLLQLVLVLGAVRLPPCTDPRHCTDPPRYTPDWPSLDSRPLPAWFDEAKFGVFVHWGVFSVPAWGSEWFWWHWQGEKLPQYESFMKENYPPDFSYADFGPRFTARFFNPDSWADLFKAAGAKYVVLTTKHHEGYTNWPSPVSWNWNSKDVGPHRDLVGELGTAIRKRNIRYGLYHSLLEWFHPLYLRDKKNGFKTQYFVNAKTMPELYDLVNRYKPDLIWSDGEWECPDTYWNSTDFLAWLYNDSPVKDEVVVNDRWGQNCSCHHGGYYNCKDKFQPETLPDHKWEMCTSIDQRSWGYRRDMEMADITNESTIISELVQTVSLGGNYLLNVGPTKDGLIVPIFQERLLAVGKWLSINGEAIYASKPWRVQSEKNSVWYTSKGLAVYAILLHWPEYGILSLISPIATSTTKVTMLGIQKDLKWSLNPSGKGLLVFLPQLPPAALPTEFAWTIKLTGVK

[14] = target: Lactase/phlorizin hydrolase (Rattus norvegicus) (UniProt Q02401); conditions: 1000 uM
Lactase/phlorizin hydrolase (Rattus norvegicus), sequence (Q02401 868-1928 limits assumed): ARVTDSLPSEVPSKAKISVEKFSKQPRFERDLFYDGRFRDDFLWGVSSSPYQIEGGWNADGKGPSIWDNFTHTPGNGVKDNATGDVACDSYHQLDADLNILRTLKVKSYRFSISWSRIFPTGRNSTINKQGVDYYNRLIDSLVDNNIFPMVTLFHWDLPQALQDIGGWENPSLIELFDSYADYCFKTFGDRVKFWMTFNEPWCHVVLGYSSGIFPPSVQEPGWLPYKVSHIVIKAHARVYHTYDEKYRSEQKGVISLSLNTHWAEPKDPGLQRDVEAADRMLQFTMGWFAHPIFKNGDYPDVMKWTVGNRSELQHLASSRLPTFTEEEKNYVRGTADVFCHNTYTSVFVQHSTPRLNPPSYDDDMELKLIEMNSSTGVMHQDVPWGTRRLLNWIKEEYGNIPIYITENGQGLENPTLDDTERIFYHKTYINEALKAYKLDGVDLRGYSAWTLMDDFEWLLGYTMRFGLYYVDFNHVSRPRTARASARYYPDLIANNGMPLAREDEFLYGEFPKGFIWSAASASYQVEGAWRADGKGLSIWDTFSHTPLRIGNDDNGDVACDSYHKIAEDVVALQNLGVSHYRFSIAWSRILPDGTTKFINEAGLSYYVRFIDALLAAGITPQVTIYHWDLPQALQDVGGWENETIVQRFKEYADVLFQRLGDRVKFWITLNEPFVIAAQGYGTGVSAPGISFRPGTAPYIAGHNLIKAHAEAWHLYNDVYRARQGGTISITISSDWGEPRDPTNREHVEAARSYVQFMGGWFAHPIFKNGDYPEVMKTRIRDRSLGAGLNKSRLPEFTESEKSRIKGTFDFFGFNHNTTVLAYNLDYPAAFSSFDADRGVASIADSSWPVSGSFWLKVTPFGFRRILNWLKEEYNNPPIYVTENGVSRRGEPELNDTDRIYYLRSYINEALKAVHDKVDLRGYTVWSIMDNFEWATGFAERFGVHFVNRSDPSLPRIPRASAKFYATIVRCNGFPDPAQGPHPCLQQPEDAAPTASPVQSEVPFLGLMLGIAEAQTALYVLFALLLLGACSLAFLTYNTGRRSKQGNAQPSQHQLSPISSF

[15] = target: T4, Glucosylceramidase (Bos taurus) (UniProt Q2KHZ8); assay: Inhibition of bovine liver beta-glucosidase assessed as production of p-nitrophenol using p-nitrophenyl glycoside as substrate at 1000 uM by spectrophotometry
T4 sequence (whole entry): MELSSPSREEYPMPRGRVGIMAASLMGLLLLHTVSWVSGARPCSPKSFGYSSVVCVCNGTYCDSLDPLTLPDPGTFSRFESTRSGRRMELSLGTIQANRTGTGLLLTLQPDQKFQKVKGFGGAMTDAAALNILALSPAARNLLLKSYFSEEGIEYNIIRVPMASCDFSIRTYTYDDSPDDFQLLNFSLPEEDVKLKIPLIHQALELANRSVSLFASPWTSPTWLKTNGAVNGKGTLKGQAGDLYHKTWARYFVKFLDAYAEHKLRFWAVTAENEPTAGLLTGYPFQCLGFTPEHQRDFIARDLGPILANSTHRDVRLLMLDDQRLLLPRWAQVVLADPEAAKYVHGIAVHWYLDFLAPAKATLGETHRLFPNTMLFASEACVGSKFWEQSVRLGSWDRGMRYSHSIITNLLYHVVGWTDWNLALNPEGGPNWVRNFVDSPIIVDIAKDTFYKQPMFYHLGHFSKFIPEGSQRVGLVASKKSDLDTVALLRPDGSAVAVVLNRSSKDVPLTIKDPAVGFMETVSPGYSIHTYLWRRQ

[16] = target: Lactase/phlorizin hydrolase (Rattus norvegicus, UniProt Q02401); assay: Inhibition of rat intestinal lactase assessed as production of p-nitrophenol by spectrophotometry
Lactase/phlorizin hydrolase, sequence (Q02401 868-1928 limits assumed): as the sequence (Q02401 868-1928 limits assumed) above

[17] = Inhibition of rat intestinal cellobiase assessed as production of p-nitrophenol by spectrophotometry
[18] = Inhibition of rice alpha-glucosidase assessed as production of D-glucose using maltose as substrate after 10 to 30 mins by spectrophotometry; set-up: species or system Oryza sativa
In short: (§2)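 Enzymes were rice α-glucosidase at pH 5.0 and rat small-intestine brush border membranes (Kessler method) at pH 5.8. Each reaction contained 25 mM maltose and enzyme and was incubated 10–30 min at 37 °C. Reactions were stopped by heating at 100 °C for 3 min, then centrifuged. Released D-glucose was measured with a glucose test reagent by absorbance at 505 nm.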

[19] = Inhibition of almond beta-glucosidase assessed as production of p-nitrophenol using p-nitrophenyl glycoside as substrate by spectrophotometry
[20] = Inhibition of rat intestinal maltase assessed as production of D-glucose using maltose as substrate after 10 to 30 mins by spectrophotometry; in short: as §2
[21] = target: T5, Beta-galactosidase (Bos taurus, UniProt Q58D55); assay: Inhibition of bovine liver beta-galactosidase assessed as production of p-nitrophenol by spectrophotometry
T5 sequence (Q58D55 whole entry): T1 sequence (whole entry)

[22] = target: Sucrase-isomaltase, intestinal (Rattus norvegicus, UniProt P23739); assay: Inhibition of rat intestinal sucrase assessed as release of D-glucose at by spectrophotometry
Sucrase-isomaltase, intestinal, sequence (P23739 1-1013 limits assumed): as the sequence (P23739 1-1013 limits assumed) above
Sucrase-isomaltase, intestinal, sequence (P23739 1014-1841 limits assumed): as the sequence (P23739 1014-1841 limits assumed) above

inhibition [1] [%]	inhibition [2] [%]	inhibition [3] [%]	inhibition [4] [%]	inhibition [5] [%]	inhibition [6] [%]	inhibition [7] [%]	inhibition [8] [%]	inhibition [9] [%]	inhibition [10] [%]	inhibition [11] [%]	inhibition [12] [%]	inhibition [13] [%]	inhibition [14] [%]	inhibition [15] [%]	IC50 [16] [µM]	IC50 [19] [µM]	Structure (SMILES)	other results
< 50	< 50	< 50	< 50	< 50	< 50	< 50	< 50	< 50	< 50	< 50	< 50	< 50	< 50	< 50	–	–	OC[C@@H]1NCC[C@H](O)[C@H]1O	–
–	< 50	–	< 50	< 50	< 50	–	< 50	< 50	< 50	–	< 50	< 50	–	–	4.3	120	OC[C@H]1NCC[C@H](O)[C@@H]1O	IC50 [17]: 39 µM; IC50 [18]: 120 µM
< 50	< 50	< 50	< 50	< 50	< 50	–	–	< 50	< 50	< 50	< 50	< 50	< 50	< 50	–	–	OC[C@@H]1NCC[C@@H](O)[C@@H]1O	IC50 [20]: 668 µM; IC50 [18]: 980 µM
< 50	< 50	–	< 50	< 50	< 50	< 50	< 50	< 50	< 50	< 50	< 50	< 50	–	–	646	–	OC[C@@H]1CNC[C@@H](O)[C@@H]1O	IC50 [21]: 389 µM
< 50	< 50	< 50	< 50	< 50	< 50	< 50	< 50	< 50	< 50	< 50	< 50	< 50	–	< 50	469	–	OC[C@@H]1CNC[C@@H](O)[C@H]1O	–
–	< 50	< 50	< 50	< 50	< 50	< 50	< 50	< 50	< 50	< 50	< 50	< 50	–	< 50	211	–	OC[C@H]1CNC[C@H](O)[C@H]1O	IC50 [17]: 912 µM
< 50	< 50	–	< 50	< 50	< 50	–	–	–	–	–	–	–	–	< 50	–	980	OC[C@@H]1NC[C@@H](O)[C@H](O)[C@H]1O	IC50 [20]: 28 µM; IC50 [18]: 4.3 µM
< 50	< 50	< 50	< 50	< 50	< 50	< 50	< 50	< 50	< 50	< 50	< 50	< 50	< 50	< 50	–	–	OC[C@@H]1NCC[C@H](O)[C@@H]1O	–
< 50	< 50	< 50	< 50	< 50	< 50	< 50	< 50	–	–	< 50	< 50	< 50	< 50	< 50	–	–	OC[C@H]1NCC[C@H](O)[C@H]1O	–
–	< 50	–	< 50	< 50	< 50	< 50	< 50	–	–	–	–	< 50	–	–	20	236	OC[C@@H]1CNC[C@H](O)[C@H]1O	IC50 [21]: 821 µM; IC50 [22]: 34 µM
–	< 50	< 50	< 50	< 50	< 50	< 50	< 50	< 50	< 50	–	–	< 50	–	< 50	52	443	OC[C@H]1CNC[C@H](O)[C@@H]1O	IC50 [17]: 334 µM
